# NS3 helicase inh – blocks Hepatitis C virus NS3 helicase unwinding. hit rate 0.56% among 290,000. inhibition, % at 10.9 µM. NS3 helicase DNA unwinding, Cy5 molecular beacon fluorescence;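 active = inhibition above the mean of all tested compounds plus 3 SD, set per campaign, cut at about 35% in these data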;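 also: 0% = DMSO wells and 100% = thioflavine S control wells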
#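 assay system = NS3 helicase fragment of HCV | buffer or medium = MOPS pH 6.5, MgCl2, DTT, Tween20, BSA | timing = 60 min unwinding reaction at 25 °C after ATP addition | signal = Cy5 beacon fluorescence read at start and 1 h | read-out basis = % inhibition of unwinding | control set = low DMSO, high thioflavine S at 110 µM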
# DNA FID counter – counter-screen for HCV NS3 helicase inhibitors: DNA intercalator displacement; hit rate 0.17% among 290,000; inhibition, % at 7.9 µM; DNA fluorescent intercalator displacement, fluorescence; AID 1845; in the data active = inhibition above about 37%;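 also: 0% = vehicle and 100% = reference compound; higher means more ethidium bromide displaced from hairpin DNA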
# T cruzi repl – blocks replication of Trypanosoma cruzi | inhibition, % (concentration not given with the values) | hit rate 1.4% among 300,000 | T. cruzi beta-gal in NIH3T3, luminescence, 90 h | AID 1885;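 active = mean inhibition across valid replicates above about 55%, limit read from the data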;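 also: signal also drops with host cell toxicity which is not excluded here; 0% = plate median of DMSO wells and 100% = zero luminescence signal; higher percent means less beta-gal luminescence so fewer parasites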
#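 System: mouse NIH/3T3 fibroblasts infected with β-gal-expressing T. cruzi Tulahuen C4 / Input: NIH/3T3 cells, 5,000 per well / Buffer or medium: Low-serum DMEM with 2% FBS / Probe or stimulus: 5000 reporter trypomastigotes per well / Schedule: ≥90 h infection period, 3 h prior cell attachment / Measured by: GalScreen luminescence, 60 min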
# MEKK3 PB1 HTS – modulators (inhibitors or enhancers) of MEK5 binding to human MEKK3 PB1 domain | bead-based flow cytometry, Alexa488-MEK5 binding to MEKK3; actives lie on both sides; 0 = blocked by unlabeled MEK5, 100 = vehicle | binding response (% of control), % at 10 µM | hit rate 1.4% among 290,000 | AID 1529;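 active = binding response more than 3 SD above or below the average of its plate-row segment, actives on both sides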;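 also: Alexa488 bead fluorescence after subtracting the streptavidin-only scavenger bead signal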
# Target sequence (Q99759 whole entry, looked up, the tested form may be a part): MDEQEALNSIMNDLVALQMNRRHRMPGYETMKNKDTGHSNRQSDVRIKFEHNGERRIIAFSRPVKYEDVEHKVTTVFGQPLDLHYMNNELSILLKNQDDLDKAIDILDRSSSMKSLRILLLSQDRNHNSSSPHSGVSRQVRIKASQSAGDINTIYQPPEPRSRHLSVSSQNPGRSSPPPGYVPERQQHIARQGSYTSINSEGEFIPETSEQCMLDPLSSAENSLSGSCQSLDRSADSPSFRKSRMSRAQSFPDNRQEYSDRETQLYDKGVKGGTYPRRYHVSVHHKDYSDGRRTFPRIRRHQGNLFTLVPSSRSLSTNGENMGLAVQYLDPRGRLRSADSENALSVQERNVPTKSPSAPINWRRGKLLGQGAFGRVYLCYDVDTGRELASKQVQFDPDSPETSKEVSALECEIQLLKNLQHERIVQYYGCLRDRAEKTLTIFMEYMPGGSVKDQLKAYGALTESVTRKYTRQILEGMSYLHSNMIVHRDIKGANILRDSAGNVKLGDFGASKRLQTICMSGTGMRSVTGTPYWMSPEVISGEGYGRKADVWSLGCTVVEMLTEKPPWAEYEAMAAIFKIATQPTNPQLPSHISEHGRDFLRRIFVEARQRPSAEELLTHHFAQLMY
# MEKK2mut PB1 HTS – signal of MEK5 binding to mutant human MEKK2 PB1 domain. percent response, % at 10 µM. bead flow cytometry, Alexa488-MEK5 binding to MEKK2 mutant. hit rate 0.35% among 290,000; in the data active = percent response above about 24%, passing the limit was not always enough
# MEKK2 WT-MEK5 – raises or lowers MEK5 binding to wildtype human MEKK2 PB1 domain; bead flow cytometry, Alexa488-MEK5 binding to MEKK2 WT; actives lie on both sides; AID 1531; binding response (% of control), % at 10 µM; hit rate 1.1% among 290,000; Q9Y2U5; in the data active = binding response below about 67% or above about 130%
# MEKK2wt confirm – raises or lowers MEK5 binding to wildtype human MEKK2, retest | shares compounds with MEKK3 PB1 HTS | bead flow cytometry, Alexa488-MEK5 binding to MEKK2 WT; actives lie on both sides | binding response (% of control), % at 10 µM | hit rate 2.4% among 5,900 | AID 1892; in the data active = binding response below about 16% or above about 210%; inactive = in between
# MEKK2mut-MEK5 – signal of MEK5 binding to mutant human MEKK2, retest | hit rate 2% among 5,900 | percent response, % at 10 µM | shares compounds with MEKK3 PB1 HTS | bead flow cytometry, Alexa488-MEK5 binding to MEKK2 mutant | AID 1893; in the data active = percent response mostly above about 71%, no sharp cut-off; inactive = mostly below about 38%;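 also: higher means compound restores mutant binding toward wildtype level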
# MEKK3-MEK5 inh – confirmation of inhibitors of MEK5 binding to human MEKK3; shares compounds with MEKK3 PB1 HTS; bead flow cytometry, Alexa488-MEK5 binding to MEKK3; stronger effect = lower value; binding response (% of control), % at 10 µM; hit rate 1.8% among 5,900;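 active = binding response below 72% of control, or above a set upper limit, though filed actives all read lower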;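 also: 100% = DMSO only wells and 0% = binding blocked by excess unlabeled MEK5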
# * hit, by the source's call; ? = inconclusive; nt = not tested or not shown; [ ] = remark or other dose. The list is not random: actives were taken first. Their share in the collection is about 4.1%.
SMILES,NS3 helicase inh,DNA FID counter,T cruzi repl,MEKK3 PB1 HTS,MEKK2mut PB1 HTS,MEKK2 WT-MEK5,MEKK2wt confirm,MEKK2mut-MEK5,MEKK3-MEK5 inh
CCCCn1c(N)c(N(CC(C)C)C(=O)COC(=O)C2(c3ccccc3)CC2)c(=O)[nH]c1=O,nt,nt,-10,nt,nt,nt,nt,nt,nt
Cc1ccc(C)c(NC(=O)c2ccc(S(=O)(=O)C(F)F)cc2)c1,-2,-2,-10,132*,1,109,99,-3,101
CCOC(=O)c1sc(NC(=O)CSc2n[nH]c(-c3ccccc3)n2)c(C#N)c1C,0,2,6,nt,nt,nt,nt,nt,nt
CCCCCCOc1ccc(NC(=O)CC2C(=O)N(CC)C(=S)N2Cc2ccco2)cc1 (stereo not drawn),18,-13,?,110,3,141*,111,3,107
C=CCc1ccc(OCC(O)CN2CCCCC2C)c(OC)c1 (stereo not drawn),-17,12,5,104,42*,136*,123,15,101
COc1ccc(-n2c(-c3ccccc3)c[n+]3c2CCC3)cc1,-2,-3,12,104,6,101,nt,nt,nt
Nc1c(C(=O)Nc2ccccc2)sc2nc(-c3cccnc3)ccc12,14,-10,-9,96,-14,92,nt,nt,nt
CCCCC(=O)NCCNc1nc2c(c(=O)n(C)c(=O)n2C)n1Cc1ccccc1,-4,-16,-3,2.0*[inhibitor],-14,2.0*[inhibitor],109,5,104
O=C(NC1CCN(Cc2ccccc2)CC1)C1CCN(c2nnc(-n3cccc3)s2)CC1,-14,-2,30,112,50*,203*,183,65,111
O=C(NCC1CCCO1)c1onc(CSc2ccccc2)c1C(=O)O (stereo not drawn),-1,-10,-4,107,6,106,nt,nt,nt
O=C(NC(=S)NCC1CCCO1)c1ccc(Cl)cc1Cl (stereo not drawn),-8,-3,-22,143*,1,111,93,-9,95
CC1(C)CC2CC(C)(CN2C(=O)C23CCC(C)(C(=O)C2)C3(C)C)C1 (stereo not drawn),10,-23,17,128*,0,102,92,-8,97
CCn1cc(CCCC(=O)NCc2ccc(OC)cc2)c2ccccc21,-10,-35,-5,108,8,106,nt,nt,nt
O=S(=O)(c1ccccc1)[C@@]1(c2ccc(Br)cc2)C[C@@H]2ON=C(c3ccccc3)[C@@H]2C1,nt,nt,11,nt,nt,nt,nt,nt,nt
O=C(Nc1c(C(=O)C2CC2)oc2ccccc12)c1ccc(Cl)cc1,5,-4,16,145*,1,111,102,5,102
Cc1c(/C=C2\SC(=O)N(CC(=O)Nc3ccc4c(c3)OCO4)C2=O)c2ccccc2n1C,8,-2,20,2.0*[inhibitor],-21,-2.0*[inhibitor],97,-2,99
Cc1cc(N2CCOCC2)nc2ccc(NC(=O)CCC(=O)N3CCN(c4cccc(C(F)(F)F)c4)CC3)cc12,-47,2,24,97,-7,97,nt,nt,nt
Fc1ccc(-c2csc3ncnc(Cl)c23)cc1,13,2,-19,110,14,117,nt,nt,nt
CCc1ccc(-c2csc(-c3c[nH]c4ccccc34)n2)cc1,8,11,-16,108,1,132,nt,nt,nt
CNC(=O)C(=O)Nc1cc2c3c(c1)C(C)C(=O)N3CCC2 (stereo not drawn),0,-5,-8,102,3,104,nt,nt,nt
O=C(CSc1nc(C2CCCCC2)nc2ccccc12)NCc1ccco1,-5,-25,25,2.0*[inhibitor],-28,-1.0*[inhibitor],109,7,110
Cc1ccc(CNC(=O)Cn2c(=O)c3sccc3n(Cc3ccc([N+](=O)[O-])cc3)c2=O)cc1,7,0,21,163*,0,107,104,1,100
COc1ccc(CN(C)CC2CCCN(CCc3ccccc3C)C2)cc1O (stereo not drawn),-16,11,31,102,8,115,nt,nt,nt
CSc1cccc(NC(=O)/C=C/c2ccc(Cl)cc2)c1,-4,-3,-1,107,10,146*,126,12,107

# From PubChem BioAssay
